Results taken from ChEMBL document CHEMBL3421565, “β-D-2'-C-Methyl-2,6-diaminopurine Ribonucleoside Phosphoramidates are Potent and Selective Inhibitors of Hepatitis C Virus (HCV) and Are Bioconverted Intracellularly to Bioactive 2,6-Diaminopurine and Guanosine 5'-Triphosphate Forms” (J Med Chem, 2015).
Active and inactive are the calls of the source. The rule behind the calls is not given here.

Legend:
Hepatitis C virus = test: Antiviral activity against HCV infected in human HuH7 cells assessed as reduction in replicon RNA levels incubated for 5 days by RT-PCR assay; type: functional, organism-based, Hepacivirus hominis; settings: Huh-7, 120 h
In short: (§1)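 Huh-7 clone B cells carrying HCV replicon RNA, seeded at 3000 cells/well; compounds added in dose response in triplicate right after seeding. Incubated 5 days at 37 °C, 5% CO₂. Total RNA extracted; replicon RNA and rRNA internal control co-amplified by one-step multiplex real-time RT-PCR. Antiviral effect taken as ΔCt versus no-drug control; cytotoxicity read from rRNA reduction.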

[1] = Cytotoxicity against human HuH7 cells assessed as reduction in rRNA levels incubated for 5 days by RT-PCR assay; type: cell-based, Huh-7; settings: for CC50: huh-7, 120 h; in short: as §1
PBMC = test: (§2) Cytotoxicity against human PBMC assessed as reduction in cell viability incubated for 5 days by Cell-titer 96 aqueous one solution cell proliferation assay; type: cell-based; settings: pbmc, 120 h
CCRF-CEM = test: (§3) Cytotoxicity against human CEM cells assessed as reduction in cell viability incubated for 5 days by Cell-titer 96 aqueous one solution cell proliferation assay; type: cell-based; settings: ccrf-cem, 120 h
Vero = test: (§4) Cytotoxicity against African green monkey Vero cells assessed as reduction in cell viability incubated for 5 days by Cell-titer 96 aqueous one solution cell proliferation assay; type: cell-based; settings: chlorocebus sabaeus, vero, 120 h
HepG2 [2] = test: Mitochondrial toxicity in human HepG2 cells assessed as effect on mitochondrial cytochrome c oxidase subunit 2 DNA level incubated for 14 days by real-time PCR method; type: cell-based; settings: hepg2, 336 h
In short: (§5)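 HepG2 cells in DMEM with 4.5 g/L glucose and 10% heat-inactivated FBS, seeded at 5000 cells/well on collagen; compounds added 1 day later at final 1–50 μM. Medium and compound renewed every 3–4 days for 14 days; duplicates in two independent experiments. COXII mtDNA and nuclear β-actin DNA measured by real-time PCR, normalised to untreated control; IC₅₀ calculated.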

HepG2 [3] = test: Mitochondrial toxicity in human HepG2 cells assessed as effect on nuclear beta-actin DNA level incubated for 14 days by real-time PCR method; type: cell-based; settings: hepg2, 336 h; in short: as §5
HepG2 [4] = test: Mitochondrial toxicity in human HepG2 cells assessed as induction of lactic acid levels at 1 uM incubated for 14 days; type: cell-based; settings: hepg2, 336 h
In short: (§6)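 After 14 days of HepG2 exposure to compound (same culture regimen as the mtDNA assay), lactic acid in culture supernatant quantified with a D-/L-lactic acid kit by absorbance. Results expressed as % lactic acid over % nuclear DNA (β-actin control); mean of triplicates from a single plate.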

HepG2 [5] = test: Mitochondrial toxicity in human HepG2 cells assessed as induction of lactic acid levels at 10 uM incubated for 14 days; type: cell-based; settings: hepg2, 336 h; in short: as §6
HepG2 [6] = test: Mitochondrial toxicity in human HepG2 cells assessed as induction of lactic acid levels at 50 uM incubated for 14 days; type: cell-based; settings: hepg2, 336 h; in short: as §6
Hepacivirus hominis [7] = test: Inhibition of HCV C-terminal His-tagged NS5Bdelta21 enzyme assessed as reduction in NS5B-mediated RNA polymerization using [32P]-GpG primer, RNA template and rNTP nucleotide mix incubated for 120 mins by PAGE method
In short: (§7)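 Purified NS5BΔ21 (C-terminal His tag), 1 μM, at 30 °C with 1 μM 20-mer RNA template and 1 μM ³²P-GpG primer. Buffer was 40 mM Tris pH 7.5, 6 mM NaCl, 2 mM MgCl₂. Started with 10 μM NTP mix, 1 μM competing NTP and triphosphate inhibitor at 0–100 μM. Products run on 20% denaturing PAGE and quantified; IC₅₀ calculated.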

Hepacivirus hominis [8] = test: Inhibition of HCV C-terminal His-tagged NS5Bdelta21 enzyme assessed as induction of pausing at sites of GMP incorporation during NS5B-mediated RNA polymerization using [32P]-GpG primer, RNA template and rNTP nucleotide mix incubated for 120 mins by PAGE method
In short: as §7, with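 “μM. Stopped at 120 min with EDTA/formamide.” for “μM.”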

Hepatocyte [9] = test: (§8) Drug level in human primary hepatocytes treated with 50 uM Ethyl 3-(2-(((R)-(((2R,3R,4R,5R)-5-(2,6-Diamino-9H-purin-9-yl)-3,4-dihydroxy-4-methyltetrahydrofuran-2-yl)methoxy)(((S)-1-ethoxy-1-oxopropan-2-yl)amino)phosphoryl)oxy)phenyl)-propanoate assessed as compound formation incubated for 4 hrs at 37 degC by LC-MS/MS method; type: ADME, cell-based
In short: (§9)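 Freshly plated primary human hepatocytes seeded at 1 × 10⁶ per well and acclimated overnight, then given 50 μM compound for 4 h at 37 °C. After two ice-cold PBS washes, extraction ran overnight at −20 °C in 70% methanol with 20 nM ddATP. Dried extracts went to LC–MS/MS for intracellular metabolites, as three replicates from one plate, ±SD.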

[10] = as §8, with “HuH7 cells” for “primary hepatocytes”; type: ADME, cell-based; settings: huh-7, 4 h
In short: (§10)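 Huh-7 cells seeded at 1 × 10⁶ per well and exposed to 50 μM compound after attachment, 4 h at 37 °C. Cells washed twice with ice-cold PBS, then extracted overnight at −20 °C in 70% methanol containing 20 nM ddATP. Supernatants were dried and analysed by LC–MS/MS for parent nucleoside and its mono-, di- and triphosphates (pmol/10⁶ cells).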

Hepatocyte [11] = test: Drug level in human primary hepatocytes treated with 50 uM beta-D-2,6-diaminopurine nucleoside assessed as compound formation incubated for 4 hrs at 37 degC by LC-MS/MS method; type: ADME, cell-based; in short: as §9
[12] = Drug level in human HuH7 cells treated with 50 uM beta-D-2,6-diaminopurine nucleoside assessed as compound formation incubated for 4 hrs at 37 degC by LC-MS/MS method; type: ADME, cell-based; settings: huh-7, 4 h; in short: as §10
[13] = (§11) Drug level in human HuH7 cells treated with 50 uM Isopropyl 3-(2-(((S)-(((2R,3S,4R,5R)-5-(2,6-Diamino-9H-purin-9-yl)-3,4-dihydroxy-4-methyltetrahydrofuran-2-yl)methoxy)-(((S)-1-isopropoxy-1-oxopropan-2-yl)amino)phosphoryl)oxy)-phenyl)propanoate 15c(Sp) and Isopropyl 3-(2-(((R)-(((2R,3S,4R,5R)-5-(2,6-Diamino-9H-purin-9-yl)-3,4-dihydroxy-4-methyltetrahydrofuran-2-yl)methoxy)(((S)-1-isopropoxy-1-oxopropan-2-yl)amino)phosphoryl)oxy)phenyl)propanoate assessed as compound formation incubated for 4 hrs at 37 degC by LC-MS/MS method; type: ADME, cell-based; settings: huh-7, 4 h; in short: as §10
Hepatocyte [14] = test: as §11, with “primary hepatocytes” for “HuH7 cells”; type: ADME, cell-based; in short: as §9
[15] = as §2; type: cell-based; settings: PBMC
[16] = as §3; type: cell-based, CCRF-CEM; settings: CEM cells (CCRF-CEM)
[17] = as §4; type: cell-based; settings: chlorocebus sabaeus, Vero cells
HepG2 [18] = test: Toxicity in human HepG2 cells assessed as increase in cell death at 10 uM; type: cell-based; settings: hepg2, 10 µM

SMILES	EC50 (Hepatitis C virus)	EC90 (Hepatitis C virus)	CC50 [1]	CC50 (PBMC)	CC50 (CCRF-CEM)	CC50 (Vero)	further results
CCOC(=O)[C@H](C)NP(=O)(OC[C@H]1O[C@@H](n2cnc3c(N)nc(N)nc32)[C@](C)(O)[C@@H]1O)Oc1ccccc1 (stereo partly drawn)	0.9 µM	4 µM	> 10 µM	> 100 µM	> 100 µM	> 100 µM	CC50 (HepG2 [2]): > 50 µM; CC50 (HepG2 [3]): > 50 µM; Activity (HepG2 [4]): 100%; Activity (HepG2 [5]): 140%; Activity (HepG2 [6]): 90%
Nc1ccn([C@@H]2CS[C@H](CO)O2)c(=O)n1 [LAMIVUDINE]	–	–	–	–	–	–	CC50 (HepG2 [2]): > 10 µM; CC50 (HepG2 [3]): > 10 µM; Activity (HepG2 [5]): 91%
CCOC(=O)CCc1ccccc1OP(=O)(N[C@@H](C)C(=O)OC(C)C)OC[C@H]1O[C@@H](n2cnc3c(N)nc(N)nc32)[C@](C)(O)[C@H]1O (stereo partly drawn)	2.2 µM	9 µM	–	–	–	–	–
CC(C)OC(=O)CCc1ccccc1O[P@@](=O)(N[C@@H](C)C(=O)OC(C)C)OC[C@H]1O[C@@H](n2cnc3c(N)nc(N)nc32)[C@](C)(O)[C@H]1O	1 µM	2.7 µM	> 10 µM	–	> 100 µM	–	–
C[C@@]1(O)[C@H](O)[C@@H](COP(=O)(O)OP(=O)(O)OP(=O)(O)O)O[C@H]1n1cnc2c(=O)[nH]c(N)nc21 [INX-09114]	–	–	–	–	–	–	inhibition (Hepacivirus hominis [7]): Dose-dependent effect; inhibition (Hepacivirus hominis [8]): Active; Drug metabolism (Hepatocyte [9]): metabolite_detected; Drug metabolism [10]: metabolite_detected; Drug metabolism (Hepatocyte [11]): metabolite_detected; Drug metabolism [12]: metabolite_detected; Drug metabolism [13]: metabolite_detected; Drug metabolism (Hepatocyte [14]): metabolite_detected
CC(C)OC(=O)CCc1ccccc1O[P@](=O)(N[C@@H](C)C(=O)OC(C)C)OC[C@H]1O[C@@H](n2cnc3c(N)nc(N)nc32)[C@](C)(O)[C@H]1O	0.9 µM	2.8 µM	–	> 100 µM	40 µM	–	–
CCOC(=O)CCc1ccccc1O[P@](=O)(N[C@@H](C)C(=O)OCC)OC[C@H]1O[C@@H](n2cnc3c(N)nc(N)nc32)[C@](C)(O)[C@H]1O	2.7 µM	8.7 µM	–	> 100 µM	–	–	–
CCOC(=O)CCc1ccccc1OP(=O)(OC[C@H]1O[C@@H](n2cnc3c(N)nc(N)nc32)[C@](C)(O)[C@@H]1O)Oc1ccccc1CCC(=O)OCC	> 10 µM	> 10 µM	–	–	–	–	CC50 at 120 h ([1]; HuH7 cells): > 10 µM; CC50 at 120 h [15]: 64 µM; CC50 at 120 h [16]: 25 µM; CC50 at 120 h [17]: 90 µM
Nc1ccn([C@H]2CC[C@@H](CO)O2)c(=O)n1 [ZALCITABINE]	–	–	–	–	–	–	CC50 (HepG2 [2]): < 10 µM; CC50 (HepG2 [3]): < 10 µM; Activity (HepG2 [5]): 220%
COc1nc(N)nc2c1ncn2[C@@H]1O[C@H](COP(=O)(N[C@@H](C)C(=O)OCC(C)(C)C)Oc2cccc3ccccc23)[C@@H](O)[C@@]1(C)O (stereo partly drawn) [BMS-986094]	0.02 µM	0.04 µM	0.8 µM	4.7 µM	8.7 µM	14 µM	CC50 (HepG2 [2]): 4.7 µM; CC50 (HepG2 [3]): < 1 µM; Activity (HepG2 [4]): 190%; Activity (HepG2 [18]): Toxic
C[C@@]1(O)[C@H](O)[C@@H](CO)O[C@H]1n1cnc2c(N)nc(N)nc21	5.4 µM	> 10 µM	> 33 µM	> 100 µM	> 100 µM	> 100 µM	CC50 (HepG2 [2]): > 50 µM; CC50 (HepG2 [3]): > 50 µM; Activity (HepG2 [4]): 110%; Activity (HepG2 [5]): 170%; Activity (HepG2 [6]): 110%
CCOC(=O)CCc1ccccc1OP(=O)(N[C@@H](C)C(=O)OCC)OC[C@H]1O[C@@H](n2cnc3c(N)nc(N)nc32)[C@](C)(O)[C@H]1O (mixture of isomers)	2.3 µM	7.3 µM	> 10 µM	–	> 100 µM	–	–
CCOC(=O)[C@H](C)NP(=O)(OC[C@H]1O[C@@H](n2cnc3c(N)nc(N)nc32)[C@](C)(O)[C@H]1O)Oc1ccccc1CCC(=O)OC(C)C (stereo partly drawn)	1.7 µM	8 µM	–	–	–	> 100 µM	–
CCOC(=O)CCc1ccccc1OP(=O)(N[C@@H](C)C(=O)OCC)OC[C@H]1O[C@@H](n2cnc3c(N)nc(N)nc32)[C@]2(C)OC(=O)O[C@@H]12 (stereo partly drawn)	2.8 µM	8.5 µM	> 10 µM	> 100 µM	> 100 µM	> 100 µM	–
CCOC(=O)[C@H](C)N[P@](=O)(OC[C@H]1O[C@@H](n2cnc3c(N)nc(N)nc32)[C@](C)(O)[C@H]1O)Oc1ccccc1CCC(=O)OC(C)C	9.1 µM	26 µM	> 10 µM	–	–	–	–
CCOC(=O)[C@H](C)N[P@@](=O)(OC[C@H]1O[C@@H](n2cnc3c(N)nc(N)nc32)[C@](C)(O)[C@H]1O)Oc1ccccc1CCC(=O)OC(C)C	1.4 µM	6.9 µM	–	> 100 µM	> 100 µM	–	–
CCOC(=O)CCc1ccccc1O[P@@](=O)(N[C@@H](C)C(=O)OC(C)C)OC[C@H]1O[C@@H](n2cnc3c(N)nc(N)nc32)[C@](C)(O)[C@H]1O	2.4 µM	8.2 µM	–	–	–	> 100 µM	–
CCOC(=O)CCc1ccccc1O[P@](=O)(N[C@@H](C)C(=O)OC(C)C)OC[C@H]1O[C@@H](n2cnc3c(N)nc(N)nc32)[C@](C)(O)[C@H]1O	4.7 µM	9.7 µM	> 10 µM	> 100 µM	> 100 µM	–	–
